Data: ChEMBL document CHEMBL2062410, “Synthesis, characterization and pharmacological study of 4,5-dihydropyrazolines carrying pyrimidine moiety” (2012)

Key:
Assay type in all cases: functional
[1] = Free radical scavenging activity assessed as inhibition of DPPH radical generation at 25 ug
Summary of the method: (§1)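 Brand-Williams method: 1 mL sample at […] per mL mixed with 2 mL of 0.2 mM methanolic DPPH. Stood 30 min at room temperature, then absorbance read at 517 nm. % scavenging calculated relative to 0.2 mM DPPH control without sample.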

[2] = Free radical scavenging activity assessed as inhibition of DPPH radical generation at 50 ug; summary of the method: as §1
[3] = Free radical scavenging activity assessed as inhibition of DPPH radical generation at 100 ug; summary of the method: as §1
[4] = Free radical scavenging activity assessed as inhibition of hydroxyl radical generation at 100 ug by Fenton reaction method
[5] = Free radical scavenging activity assessed as inhibition of superoxide anion generation at 100 ug
[6] = Free radical scavenging activity assessed as inhibition of nitric oxide generation at 100 ug
Rattus norvegicus [7] = assay: Antiinflammatory activity in Wistar albino rat assessed as inhibition of carrageenan-induced paw edema dosed at 20 mg/kg in plantar region of paw administered 30 mins before carrageenan challenge measured 0.5 hrs post carrageenan-induced inflammation
Summary of the method: (§2)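 Wistar albino rats of either sex, 180–250 g, fasted 12 h before and during testing. Test compounds at 20 mg/kg given 30 min before carrageenan (0.1 mL of 1% w/v) injected into the plantar paw; diclofenac 20 mg/kg as reference. Paw volume by plethysmography at 30–180 min. % inhibition = (1 − Vt/Vc) × 100 against control edema; mean ± SEM, n = 6.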

Rattus norvegicus [8] = assay: Antiinflammatory activity in Wistar albino rat assessed as inhibition of carrageenan-induced paw edema dosed at 20 mg/kg in plantar region of paw administered 30 mins before carrageenan challenge measured 1 hr post carrageenan-induced inflammation; summary of the method: as §2
Rattus norvegicus [9] = assay: Antiinflammatory activity in Wistar albino rat assessed as inhibition of carrageenan-induced paw edema dosed at 20 mg/kg in plantar region of paw administered 30 mins before carrageenan challenge measured 1.5 hrs post carrageenan-induced inflammation; summary of the method: as §2
Rattus norvegicus [10] = assay: Antiinflammatory activity in Wistar albino rat assessed as inhibition of carrageenan-induced paw edema dosed at 20 mg/kg in plantar region of paw administered 30 mins before carrageenan challenge measured 2 hrs post carrageenan-induced inflammation; summary of the method: as §2
Rattus norvegicus [11] = assay: Antiinflammatory activity in Wistar albino rat assessed as inhibition of carrageenan-induced paw edema dosed at 20 mg/kg in plantar region of paw administered 30 mins before carrageenan challenge measured 2.5 hrs post carrageenan-induced inflammation; summary of the method: as §2
Rattus norvegicus [12] = assay: Antiinflammatory activity in Wistar albino rat assessed as inhibition of carrageenan-induced paw edema dosed at 20 mg/kg in plantar region of paw administered 30 mins before carrageenan challenge measured 3 hrs post carrageenan-induced inflammation; summary of the method: as §2
Mus musculus [13] = assay: Analgesic activity in Swiss albino mouse assessed as increase in reaction time at 10 mg/kg, ip measured 30 mins post dose by tail immersion method; settings: route intraperitoneal
Summary of the method: (§3)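 Tail immersion in Swiss albino mice, 6 per group, heat as pain source. Tail tip dipped in a thermostatic bath held at 55 °C. Basal reaction time noted before treatment. Test compounds at 10 mg/kg i.p., with pentazocine as reference. Reaction time read at 30, 60 and 90 min, given as mean ± SEM with % increase over basal.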

Mus musculus [14] = assay: Analgesic activity in Swiss albino mouse assessed as increase in reaction time at 10 mg/kg, ip measured 60 mins post dose by tail immersion method; settings: route intraperitoneal; summary of the method: as §3
Mus musculus [15] = assay: Analgesic activity in Swiss albino mouse assessed as increase in reaction time at 10 mg/kg, ip measured 90 mins post dose by tail immersion method; settings: route intraperitoneal; summary of the method: as §3

Row | SMILES | inhibition [1] [%] | inhibition [2] [%] | inhibition [3] [%] | inhibition [4] [%] | inhibition [5] [%] | inhibition [6] [%] | inhibition in vivo at 20 mg/kg (Rattus norvegicus [7]) [%] | inhibition in vivo at 20 mg/kg (Rattus norvegicus [8]) [%] | inhibition in vivo at 20 mg/kg (Rattus norvegicus [9]) [%] | inhibition in vivo at 20 mg/kg (Rattus norvegicus [10]) [%] | inhibition in vivo at 20 mg/kg (Rattus norvegicus [11]) [%] | inhibition in vivo at 20 mg/kg (Rattus norvegicus [12]) [%] | Activity (Mus musculus [13]) [%] | Activity (Mus musculus [14]) [%] | Activity (Mus musculus [15]) [%]
1 | Clc1ccc(C2=NN(c3ncc(Br)cn3)[C@@H](c3ccc(Br)cc3)C2)cc1 | 52.2 | 67.3 | 78.5 | 70.6 | 24.6 | 38.1 | – | – | – | – | – | – | – | – | –
2 | Cc1cc(C(C)(C)C)c(O)c(C(C)(C)C)c1 | 65.9 | 79.4 | 93.2 | 87 | 64 | 43.2 | – | – | – | – | – | – | – | – | –
3 | Cc1ccc([C@H]2CC(c3ccc(Cl)cc3)=NN2c2ncc(Br)cn2)cc1 | 54.4 | 71.8 | 80 | 63.2 | 43.8 | 38.1 | – | – | – | – | – | – | – | – | –
4 | O=C(O)Cc1ccccc1Nc1c(Cl)cccc1Cl [DICLOFENAC] | – | – | – | – | – | – | 61 | 69 | 67 | 78 | 71 | 80 | – | – | –
5 | Cc1ccc([C@H]2CC(c3ccccc3)=NN2c2ncc(Br)cn2)cc1 | 67.5 | 79.2 | 94.1 | 89.1 | 59.1 | 56.1 | 63 | 68 | 71 | 69 | 72 | 79 | 16.51 | 73.66 | 65.63
6 | Clc1ccc(C2=NN(c3ncc(Br)cn3)[C@@H](c3ccc(Cl)cc3)C2)cc1 | 54.5 | 69.2 | 78.3 | 69.4 | 38.6 | 31.4 | – | – | – | – | – | – | – | – | –
7 | Clc1ccc([C@H]2CC(c3ccccc3)=NN2c2ncc(Br)cn2)cc1 | 60.1 | 78.1 | 93.5 | 87.9 | 60 | 43.3 | 61 | 70 | 71 | 76 | 72 | 78 | 29.71 | 72.16 | 78.31
8 | Cc1ccc([C@H]2CC(c3ccc(Br)cc3)=NN2c2ncc(Br)cn2)cc1 | 55.3 | 66.3 | 69.3 | 71.5 | 50.2 | 33.7 | – | – | – | – | – | – | – | – | –
9 | Brc1ccc(C2=NN(c3ncc(Br)cn3)[C@@H](c3ccc(Br)cc3)C2)cc1 | 51.5 | 69.7 | 78.2 | 71.4 | 52.5 | 23.8 | – | – | – | – | – | – | – | – | –
10 | Clc1ccc(C2=NN(c3ncc(Br)cn3)[C@@H](c3ccccc3)C2)cc1 | 62.7 | 76.5 | 90.5 | 82.6 | 42.6 | 39.1 | 60 | 71 | 71 | 73 | 70 | 75 | 37.62 | 70.79 | 84.65
11 | Clc1ccc([C@H]2CC(c3ccc(Br)cc3)=NN2c2ncc(Br)cn2)cc1 | 56.8 | 68.2 | 78.9 | 66.3 | 38.9 | 40.2 | – | – | – | – | – | – | – | – | –
12 | CC(C)=CCN1CC[C@@]2(C)c3cc(O)ccc3C[C@@H]1[C@@H]2C (relative stereo) | – | – | – | – | – | – | – | – | – | – | – | – | 25.7 | 45.79 | 67.28
13 | Brc1ccc([C@H]2CC(c3ccccc3)=NN2c2ncc(Br)cn2)cc1 | 65.4 | 79.6 | 93.4 | 86.8 | 62.1 | 47.6 | 64 | 68 | 74 | 74 | 78 | 76 | 25.76 | 62.01 | 59.39
14 | O=[N+]([O-])c1ccc([C@H]2CC(c3ccccc3)=NN2c2ncc(Br)cn2)cc1 | 54.5 | 64.7 | 75.6 | 79.2 | 42.2 | 32.1 | – | – | – | – | – | – | – | – | –
15 | COc1ccc([C@H]2CC(c3ccc(Cl)cc3)=NN2c2ncc(Br)cn2)cc1 | 68.5 | 79.4 | 89.8 | 81.6 | 58.7 | 46.2 | 58 | 62 | 64 | 70 | 69 | 73 | 28.97 | 39.25 | 71.96
